ChEMBL document CHEMBL1123730, “Synthesis and pharmacological evaluation of a new class of 2-(2-aminothiazol-4-yl)-2-hydrazonoacetamido cephalosporins” (J Med Chem, 1987)
≈ marks a conversion by molar mass, not a printed value.

Tests used:
Pseudomonas [1] = test: Geometrical average of minimum inhibitory concentration was determined in isosensitest broth against Pseudomonas; type: functional
Serratia = test: Geometrical average of minimum bactericidal concentration was determined in isosensitest broth against Serratia; type: functional
[2] = Serum level was determined at 240 min after an intravenous administration of 50 mg/kg in rats; type: ADME, organism-based; parameters: dose 50 mg/kg, route intravenous; conditions: rat, read-out: Serum level
Outline: (§1)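 Dose 50 mg/kg in sterile water, iv or im, to Wistar rats 200-250 g, five per time point; killed at set intervals, blood centrifuged for serum. Antibiotic measured by agar diffusion on Nutrient Agar with E. coli ATCC 10536 (37 °C, 18 h), standards diluted in serum; detection limit 1 μg/mL. Mean ± SEM of five rats.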

[3] = Distribution (50 mg/kg) was determined in lung 30 min after intramuscular administration; type: ADME, organism-based; conditions: im, read-out: Tissue distribution
Outline: (§2)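 Wistar rats (200-250 g, groups of five) given 50 mg/kg in sterile water iv or im; killed at set times, lung, liver and kidney homogenized in 0.1 M pH 7.3 phosphate buffer (tissue:buffer 1:5). Drug assayed by agar diffusion on Nutrient Agar with E. coli ATCC 10536 (37 °C, 18 h); standards in phosphate buffer; detection limit 0.5 μg/mL; mean ± SEM.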

[4] = Serum level was determined at 60 min after intramuscular administration of 50 mg/kg in rats; type: ADME, organism-based; parameters: dose 50 mg/kg, route intramuscular; conditions: rat, im, read-out: Serum level; outline: as §1
Neisseria perflava = test: Geometrical average of minimum inhibitory concentration was determined in isosensitest broth against Neisseria perfl.; type: functional
[5] = Distribution (50 mg/kg) was determined in kidney 5 min after intravenous administration; type: ADME, organism-based; conditions: read-out: Tissue distribution; outline: as §2
[6] = Serum level was determined at 30 min after an intravenous administration of 50 mg/kg in rats; type: ADME, organism-based; parameters: dose 50 mg/kg, route intravenous; conditions: rat, read-out: Serum level; outline: as §1
[7] = Serum level was determined at 5 min after an intravenous administration of 50 mg/kg in rats; type: ADME, organism-based; parameters: dose 50 mg/kg, route intravenous; conditions: rat, read-out: Serum level; outline: as §1
[8] = Distribution (50 mg/kg) was determined in kidney 15 min after intramuscular administration; type: ADME, organism-based; conditions: im, read-out: Tissue distribution; outline: as §2
Staphylococcus aureus = test: Geometrical average of minimum inhibitory concentration was determined in isosensitest broth against Staphylococcus; type: functional
Staphylococcus [9] = test: Geometrical average of minimum bactericidal concentration was determined in isosensitest broth against Staphylococcus (10); type: functional
Escherichia coli [10] = test: Minimum inhibitory concentration against Escherichia coli ISM strain; type: functional
Salmonella [11] = test: Geometrical average of minimum bactericidal concentration was determined in isosensitest broth against Salmonella; type: functional
Escherichia coli [12] = test: Geometrical average of minimum bactericidal concentration was determined in isosensitest broth against Escherichia coli; type: functional
Sarcina [13] = test: Geometrical average of minimum inhibitory concentration was determined in isosensitest broth against Sarcina; type: functional
[14] = Serum level was determined at 120 min after intramuscular administration of 50 mg/kg in rats; type: ADME, organism-based; parameters: dose 50 mg/kg, route intramuscular; conditions: rat, im, read-out: Serum level; outline: as §1
[15] = Distribution (50 mg/kg) was determined in liver 15 min after intramuscular administration; type: ADME, organism-based; conditions: im, read-out: Tissue distribution; outline: as §2
Staphylococcus [16] = test: Geometrical average of minimum bactericidal concentration was determined in isosensitest broth against Staphylococcus (P); type: functional
Pseudomonas [17] = test: Geometrical average of minimum bactericidal concentration was determined in isosensitest broth against Pseudomonas; type: functional
[18] = Distribution (50 mg/kg) was determined in liver 5 min after intravenous administration; type: ADME, organism-based; conditions: read-out: Tissue distribution; outline: as §2
[19] = Serum level was determined at 120 min after an intravenous administration of 50 mg/kg in rats; type: ADME, organism-based; parameters: dose 50 mg/kg, route intravenous; conditions: rat, read-out: Serum level; outline: as §1
Bacillus [20] = test: Geometrical average of minimum inhibitory concentration was determined in isosensitest broth against Bacillus; type: functional
[21] = Distribution (50 mg/kg) was determined in liver 60 min after intravenous administration; type: ADME, organism-based; conditions: read-out: Tissue distribution; outline: as §2
Bacillus [22] = test: Geometrical average of minimum bactericidal concentration was determined in isosensitest broth against Bacillus; type: functional
Escherichia coli [23] = test: In vivo protective dose was determined in infected swiss mice (120/strain) infected ip with Escherichia coli ISM with an inoculum size-0.5 mL of 10 E6 CFU/mL of suspension. Activity in range of 0.90-2.34; type: functional
Klebsiella = test: Geometrical average of minimum inhibitory concentration was determined in isosensitest broth against Klebsiella; type: functional
[24] = Half-life administered, intramuscularly; type: ADME; conditions: im
Outline: (§3)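 Wistar rats (200-250 g, groups of five) given 50 mg/kg in sterile water iv or im; killed at 5-360 min, serum separated. Levels by agar diffusion bioassay, E. coli ATCC 10536 test organism, 37 °C 18 h, standards in serum (detection limit 1 μg/mL); elimination half-life derived from serum time course.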

[25] = Distribution (50 mg/kg) was determined in liver 120 min after intravenous administration; type: ADME, organism-based; conditions: read-out: Tissue distribution; outline: as §2
[26] = Distribution (50 mg/kg) was determined in kidney 120 min after intravenous administration; type: ADME, organism-based; conditions: in vivo, 2 h; outline: as §2
[27] = Serum level was determined at 15 min after an intravenous administration of 50 mg/kg in rats; type: ADME, organism-based; parameters: dose 50 mg/kg, route intravenous; conditions: rat, read-out: Serum level; outline: as §1
Salmonella typhimurium = test: Minimum inhibitory concentration against Salmonella Typhimurium T.O was determined; type: functional, Salmonella enterica subsp. enterica serovar Typhimurium; conditions: Salmonella enterica
Klebsiella pneumoniae = test: In vivo protective dose was determined in infected swiss mice (120/strain) infected ip with Klebsiella pneumoniae 102 with an inoculum size-0.5 mL of 10 E5 CFU/mL of suspension. Activity in range of 10.47-22.94
[28] = Distribution (50 mg/kg) was determined in kidney 30 min after intravenous administration; type: ADME, organism-based; conditions: read-out: Tissue distribution; outline: as §2
Salmonella [29] = test: Geometrical average of minimum inhibitory concentration was determined in isosensitest broth against Salmonella; type: functional
[30] = Distribution (50 mg/kg) was determined in kidney 30 min after intramuscular administration; type: ADME, organism-based; conditions: im, read-out: Tissue distribution; outline: as §2
[31] = Serum level was determined at 30 min after intramuscular administration of 50 mg/kg in rats; type: ADME, organism-based; parameters: dose 50 mg/kg, route intramuscular; conditions: rat, im, read-out: Serum level; outline: as §1
[32] = Distribution (50 mg/kg) was determined in liver 15 min after intravenous administration; type: ADME, organism-based; conditions: read-out: Tissue distribution; outline: as §2
Proteus = test: Geometrical average of minimum inhibitory concentration was determined in isosensitest broth against Proteus; type: functional, Proteus sp.
[33] = Serum level was determined at 360 min after intramuscular administration of 50 mg/kg in rats; type: ADME, organism-based; parameters: dose 50 mg/kg, route intramuscular; conditions: rat, im, read-out: Serum level; outline: as §1
[34] = Distribution (50 mg/kg) was determined in lung 30 min after intravenous administration; type: ADME, organism-based; conditions: read-out: Tissue distribution; outline: as §2
Streptococcus [35] = test: Geometrical average of minimum inhibitory concentration was determined in isosensitest broth against Streptococcus; type: functional
[36] = Geometrical average of minimum inhibitory concentration was determined in isosensitest broth against gram-positive strains.; type: functional
[37] = Distribution (50 mg/kg) was determined in kidney 120 min after intramuscular administration; type: ADME, organism-based; conditions: im, read-out: Tissue distribution; outline: as §2
[38] = Geometrical average of minimum inhibitory concentration was determined in isosensitest broth against gram-negative strains.; type: functional
[39] = Half-life administered, intravenously; type: ADME, organism-based; conditions: in vivo, iv; outline: as §3
Escherichia coli [40] = test: Geometrical average of minimum inhibitory concentration was determined in isosensitest broth against Escherichia coli; type: functional
Streptococcus [41] = test: Geometrical average of minimum bactericidal concentration was determined in isosensitest broth against Streptococcus; type: functional
Enterobacter = test: Geometrical average of minimum inhibitory concentration was determined in isosensitest broth against Enterobacter; type: functional
Sarcina [42] = test: Geometrical average of minimum bactericidal concentration was determined in isosensitest broth against Sarcina; type: functional

Cn1nnnc1SCC1=C(C(=O)O)N2C(=O)[C@@H](NC(=O)/C(=N/N)c3csc(N)n3)[C@H]2SC1
MIC (Pseudomonas [1]): > 100 µg/mL
MBC (Serratia): 3.12 µg/mL (≈ 6.28 µM)
concentration at 4 h [2]: 3650 ng/mL
concentration at 0.5 h [3]: 12200 ng/g
concentration at 1 h [4]: 64.4 µg/mL
MIC (Neisseria perflava): < 0.09 µg/mL
concentration at 5 min [5]: 107000 ng/g
concentration at 0.5 h [6]: 87.2 µg/mL
concentration at 5 min [7]: 231 µg/mL
concentration at 0.25 h [8]: 25100 ng/g
MIC (Staphylococcus aureus): 6.69 µg/mL (≈ 13.5 µM)
MBC (Staphylococcus [9]): 11.3 µg/mL (≈ 22.7 µM)
MIC (Escherichia coli [10]): 1.1 µg/mL (≈ 2.22 µM)
MBC (Salmonella [11]): 1.79 µg/mL (≈ 3.6 µM)
MBC (Escherichia coli [12]): 1.01 µg/mL (≈ 2.03 µM)
MIC (Sarcina [13]): 1.56 µg/mL (≈ 3.14 µM)
concentration at 2 h [14]: 32900 ng/mL
concentration at 0.25 h [15]: 15400 ng/g
MBC (Staphylococcus [16]): 50 µg/mL (≈ 101 µM)
MBC (Pseudomonas [17]): > 100 µg/mL
concentration at 5 min [18]: 43200 ng/g
concentration at 2 h [19]: 20500 ng/mL
MIC (Bacillus [20]): 42 µg/mL (≈ 84.6 µM)
concentration at 1 h [21]: 9220 ng/g
MBC (Bacillus [22]): 50 µg/mL (≈ 101 µM)
ED50 (Escherichia coli [23]): 1.45 mg/kg
MIC (Klebsiella): 1.17 µg/mL (≈ 2.36 µM)
half-life [24]: 69 min
concentration at 2 h [25]: ≤ 5000 ng/g
Tissue distribution [26]: Undetectable
concentration at 0.25 h [27]: 137 µg/mL
MIC (Salmonella typhimurium): 1.1 µg/mL (≈ 2.22 µM)
ED50 (Klebsiella pneumoniae): 15.5 mg/kg
concentration at 0.5 h [28]: 19600 ng/g
MIC (Salmonella [29]): 0.86 µg/mL (≈ 1.73 µM)
concentration at 0.5 h [30]: 36200 ng/g
concentration at 0.5 h [31]: 96.2 µg/mL
concentration at 0.25 h [32]: 25800 ng/g
MIC (Proteus): 1.08 µg/mL (≈ 2.17 µM)
concentration at 6 h [33]: 3430 ng/mL
concentration at 0.5 h [34]: 8970 ng/g
MIC (Streptococcus [35]): 25 µg/mL (≈ 50.3 µM)
MIC [36]: 4.95 µg/mL (≈ 9.97 µM)
concentration at 2 h [37]: 10200 ng/g
MIC [38]: 1.74 µg/mL (≈ 3.5 µM)
half-life [39]: 45 min
MIC (Escherichia coli [40]): 0.6 µg/mL (≈ 1.21 µM)
MBC (Streptococcus [41]): 70.7 µg/mL (≈ 142 µM)
MIC (Enterobacter): 1.96 µg/mL (≈ 3.95 µM)
MBC (Sarcina [42]): 2.21 µg/mL (≈ 4.45 µM)
